Reference: ChEMBL document CHEMBL3822433, “Discovery of N-(3-fluoro-4-methylsulfonamidomethylphenyl)urea as a potent TRPV1 antagonistic template” (Bioorg Med Chem Lett, 2016)

Key:
Type in all cases: cell-based
[1] = target: T1, Transient receptor potential cation channel subfamily V member 1 (Homo sapiens, UniProt Q8NER1); assay: Displacement of [3H]-resiniferatoxin from human TRPV1 expressed in CHO cells incubated for 60 mins by scintillation counting analysis
In short: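 Competition binding against [3H]-resiniferatoxin using human TRPV1 heterologously expressed in CHO cells; Ki reported. Mean ± SEM of at least three experiments.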

[2] = target: T1, Transient receptor potential cation channel subfamily V member 1; assay: Agonist activity at human TRPV1 expressed in CHO cells assessed as 45Ca2+ uptake incubated for 5 mins by liquid scintillation counting analysis
In short: (§1)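 Human TRPV1 heterologously expressed in CHO cells; 45Ca2+ uptake measured. Maximal response defined with saturating capsaicin (1 μM). Mean ± SEM of at least three experiments. Where shown, % agonism refers to test concentrations of 3–30 μM.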

[3] = target: T1, Transient receptor potential cation channel subfamily V member 1; assay: Antagonist activity at human TRPV1 expressed in CHO cells assessed as inhibition of capsaicin-induced 45Ca2+ uptake incubated for 5 mins by liquid scintillation counting analysis
[4] = target: T1, Transient receptor potential cation channel subfamily V member 1; assay: Antagonist activity at human TRPV1 expressed in CHO cells assessed as inhibition of capsaicin-induced 45Ca2+ uptake preincubated for 30 mins prior to capsaicin challenge measured after 5 mins by liquid scintillation counting analysis
In short: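 CHO cells heterologously expressing human TRPV1 were given a 30 min pre-incubation with antagonist before challenge with capsaicin (30 nM). Capsaicin-stimulated 45Ca2+ uptake was read out, and Ki(ant) was derived from dose-dependent inhibition, allowing for competition with capsaicin. Values are mean ± SEM, with n ≥ 3 experiments.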

[5] = target: T1, Transient receptor potential cation channel subfamily V member 1; assay: Antagonist activity at human TRPV1 expressed in CHO cells assessed as inhibition of capsaicin-induced 45Ca2+ uptake preincubated for 15 mins prior to capsaicin challenge measured after 5 mins by liquid scintillation counting analysis
In short: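 Human TRPV1 heterologously expressed in CHO cells; cells pre-incubated with antagonist for 15 min, then challenged with capsaicin (30 nM) and 45Ca2+ uptake measured. Dose-dependent inhibition was used to derive Ki(ant), correcting for capsaicin–antagonist competition. Values are mean ± SEM of at least three experiments.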

[6] = target: T1, Transient receptor potential cation channel subfamily V member 1; assay: Agonist activity at human TRPV1 expressed in CHO cells assessed as 45Ca2+ uptake at 3 to 30 uM incubated for 5 mins by liquid scintillation counting analysis; in short: as §1
[7] = target: T1, Transient receptor potential cation channel subfamily V member 1; assay: Antagonist activity at human TRPV1 expressed in CHO cells assessed as inhibition of capsaicin-induced 45Ca2+ uptake at 3 to 30 uM incubated for 5 mins by liquid scintillation counting analysis

T1 sequence (Q8NER1 whole entry): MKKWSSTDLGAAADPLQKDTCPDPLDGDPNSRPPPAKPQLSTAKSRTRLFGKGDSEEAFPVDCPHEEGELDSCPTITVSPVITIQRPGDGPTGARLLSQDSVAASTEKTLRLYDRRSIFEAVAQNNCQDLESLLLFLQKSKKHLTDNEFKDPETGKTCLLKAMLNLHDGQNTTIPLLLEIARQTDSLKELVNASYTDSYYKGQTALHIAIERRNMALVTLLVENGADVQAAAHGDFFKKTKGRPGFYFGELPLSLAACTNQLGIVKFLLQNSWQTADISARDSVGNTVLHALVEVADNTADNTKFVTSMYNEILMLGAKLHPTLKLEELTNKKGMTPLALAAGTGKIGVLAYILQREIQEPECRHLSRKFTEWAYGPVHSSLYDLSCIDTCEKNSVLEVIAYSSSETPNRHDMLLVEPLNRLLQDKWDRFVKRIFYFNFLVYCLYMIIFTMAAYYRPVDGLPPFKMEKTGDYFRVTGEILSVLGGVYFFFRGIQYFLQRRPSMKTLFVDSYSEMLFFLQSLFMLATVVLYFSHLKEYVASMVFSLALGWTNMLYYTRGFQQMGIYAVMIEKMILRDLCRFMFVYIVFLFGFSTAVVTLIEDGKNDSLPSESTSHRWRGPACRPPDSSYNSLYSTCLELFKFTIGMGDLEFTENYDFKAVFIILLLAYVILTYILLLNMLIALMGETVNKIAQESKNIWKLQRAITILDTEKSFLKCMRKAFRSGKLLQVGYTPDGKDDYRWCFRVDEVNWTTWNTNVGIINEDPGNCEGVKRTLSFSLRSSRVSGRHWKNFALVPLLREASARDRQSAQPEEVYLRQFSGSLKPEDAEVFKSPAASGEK

SMILES	Ki [1]	EC50 [2]	Ki [3]	Ki [4]	Ki [5]	Activity [6]	inhibition [7]
CC1CCN(c2nc(C(F)(F)F)ccc2CNC(=O)NC(C)c2ccc(NS(C)(=O)=O)c(F)c2)CC1 (stereo unspecified)	31.6 nM	Not Active	28.1 nM				
CC1CCN(c2nc(C(F)(F)F)ccc2CNC(=O)C(C)c2ccc(CNS(C)(=O)=O)c(F)c2)CC1 (stereo unspecified)	230 nM	Not Active	27.6 nM				
CC1CCN(c2nc(C(F)(F)F)ccc2CNC(=O)NCc2ccc(NS(C)(=O)=O)c(F)c2)CC1		Not Active					
CC1CCN(c2nc(C(F)(F)F)ccc2CNC(=O)N(C)c2ccc(NS(C)(=O)=O)c(F)c2)CC1	1160 nM	Not Active	59 nM				
CC1CCN(c2nc(C(F)(F)F)ccc2CNC(=O)Nc2ccc(NS(C)(=O)=O)c(F)c2)CC1	83 nM	Not Active	149 nM				
CC1CCN(c2nc(C(F)(F)F)ccc2CNC(=O)[C@@H](C)c2ccc(NS(C)(=O)=O)c(F)c2)CC1		Not Active					
Cc1cccc(N(C(=O)NCc2ccc(C(F)(F)F)nc2N2CCC(C)CC2)c2ccc(NS(C)(=O)=O)c(F)c2)c1	490 nM	Not Active		860 nM	2200 nM		
CC1CCN(c2nc(C(F)(F)F)ccc2CNC(=O)C(C)c2ccc(NS(C)(=O)=O)c(F)c2)CC1 (stereo unspecified)		Not Active					
CC1CCN(c2nc(C(F)(F)F)ccc2CCNC(=O)Nc2ccc(NS(C)(=O)=O)c(F)c2)CC1	210 nM					29%	49%
CC1CCN(c2nc(C(F)(F)F)ccc2CCNC(=O)C(C)c2ccc(NS(C)(=O)=O)c(F)c2)CC1 (stereo unspecified)	54 nM	Not Active	95 nM				
CC1CCN(c2nc(C(F)(F)F)ccc2CNC(=O)Nc2ccc(CNS(C)(=O)=O)c(F)c2)CC1	6.77 nM	Not Active	12.5 nM				
CC1CCN(c2nc(C(F)(F)F)ccc2CNC(=O)NCc2ccc(CNS(C)(=O)=O)c(F)c2)CC1	410 nM	Not Active	199 nM				
